MsrA inh: inhibitors of bovine MsrA. purified bovine MsrA, absorbance read-out. inhibition, % at 15.5 µM. 360,000 tested, 0.75% active; in the data active = inhibition above about 4.5%;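 also: 0% = vehicle wells with enzyme and 100% = reference inhibitor wells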
VIM-2 inh: inhibitors of Pseudomonas aeruginosa VIM-2 metallo-beta-lactamase; purified VIM-2, nitrocefin hydrolysis, epi-absorbance fluorescence; inhibition, % at 5.6 µM; 290,000 tested, 0.89% active;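 active = inhibition above the mean of all tested compounds plus 3 SD, cutoff set per screening run, cut at about 7.5% in these data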;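 also: red hydrolysis product quenches plate fluorescence so inhibitors raise well fluorescence; 0% = enzyme with DMSO and 100% = DMSO without enzyme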
IMP-1 inhibitor: blocks Pseudomonas aeruginosa IMP-1 metallo-beta-lactamase; purified IMP-1, nitrocefin hydrolysis, epi-absorbance fluorescence; inhibition, % at 5.6 µM; 290,000 tested, 0.45% active; AID 1556;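 active = inhibition above the mean plus 3 SD of all compounds in the same screening run, cut at about 4.5% in these data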;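 also: 0% = IMP-1 with DMSO and 100% = DMSO wells lacking enzyme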
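system = purified recombinant IMP-1 beta-lactamase | amount = 0.2 nM IMP-1, as dispensed | medium = HEPES buffer pH 7.1 with ZnSO4 and Brij 35 | times = 25 °C, 15 min preincubation, 25 min reaction | detection = plate fluorescence quenching by hydrolysis product, ex 480/em 530 nm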
PKA-R2B activ: activates the human PKA-R2B holoenzyme complex; 340,000 tested, 0.079% active; AID 504700; PKA-R2B holoenzyme dissociation, Cy5-IP20 fluorescence polarization; R2B truncated from residue 108, S112A mutant; 0% DMSO only, 100% 113 µM cGMP; activation, % at 11.4 µM; P22694+P31323;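 active = activation above a cutoff set at the mean over all compounds plus 3 SD, cut at about 18% in these data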;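 also: higher means more holoenzyme dissociation and a rise in polarization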
Target sequence (P31323 whole entry, looked up, other chains not shown, the tested form may be a part): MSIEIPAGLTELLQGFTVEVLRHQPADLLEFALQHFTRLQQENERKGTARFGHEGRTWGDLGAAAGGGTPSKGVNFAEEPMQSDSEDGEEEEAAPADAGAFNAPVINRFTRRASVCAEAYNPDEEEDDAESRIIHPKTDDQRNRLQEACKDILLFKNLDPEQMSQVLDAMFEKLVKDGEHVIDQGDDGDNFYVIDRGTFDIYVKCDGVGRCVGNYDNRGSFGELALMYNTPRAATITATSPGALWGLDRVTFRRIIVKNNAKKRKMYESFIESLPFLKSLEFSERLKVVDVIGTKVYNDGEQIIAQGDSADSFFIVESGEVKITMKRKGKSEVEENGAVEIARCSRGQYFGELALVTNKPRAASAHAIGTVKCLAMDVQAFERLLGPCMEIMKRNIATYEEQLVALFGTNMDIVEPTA
bovine MsrA act: activators of bovine methionine sulfoxide reductase A; 360,000 tested, 0.3% active; purified bovine MsrA, absorbance read-out; AID 602163; activation, % at 10.6 µM; in the data active = activation above about 7.5%;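 also: 0% = vehicle and 100% = reference activator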
PKA-R1A activ: activates the PKA-R1A holoenzyme complex; AID 504707; 340,000 tested, 0.083% active; PKA-R1A dissociation, Cy5-IP20 fluorescence polarization; scaled: DMSO 0%, 113 µM cGMP 100%; activation, % at 11.4 µM;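 active = percent activation above the mean of all tested compounds plus 3 SD, cut at about 19% in these data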;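 also: higher means more PKAc released from R1A so a rise in polarization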
The depositor's hits bear a star. Compounds with a hit are over-represented: about 2.1% of the library has one in this group of screens.

Results for C[C@H](O)[C@@H]1C(=O)N2CCc3c([nH]c4c(-c5ccc6c(c5)OCO6)cccc34)[C@@H]2C[C@@H]1N(C)C(=O)NC1CCCCC1 ?
MsrA inh: 1.2

Results for CC(=O)Nc1cc(C)nn1-c1nc(C)cc(C)n1 ?
MsrA inh: -1.2; VIM-2 inh: 9.3*; IMP-1 inhibitor: -0.3; PKA-R2B activ: -11.4; bovine MsrA act: -4.1; PKA-R1A activ: 0.4

Results for COc1ccc(/C=N/NC(=S)Nc2cccc(C(=O)O)c2)cc1 ?
MsrA inh: 4.2; VIM-2 inh: -1.8; IMP-1 inhibitor: -2.5; PKA-R2B activ: -13.2; bovine MsrA act: -6.2; PKA-R1A activ: -22.2

What do the screens show for `O=C(Cn1cnc2c(cnn2-c2ccc(Cl)cc2)c1=O)NC1CCCCC1`?
MsrA inh: 0.8; VIM-2 inh: -2.0; IMP-1 inhibitor: 5.4*; PKA-R2B activ: 9.2; bovine MsrA act: -1.2; PKA-R1A activ: 2.9

What do the screens show for `CC(C)C(C(=O)O)N1C(=O)/C(=C/C=C/c2ccco2)SC1=S` (stereo unspecified)?
VIM-2 inh: -0.6; IMP-1 inhibitor: 5.8*; PKA-R2B activ: 0.2; bovine MsrA act: -4.3; PKA-R1A activ: 0.5

How did CCn1nccc1C(=O)Nc1cccc(C)c1C do in these assays?
MsrA inh: 0.7; VIM-2 inh: -1.4; IMP-1 inhibitor: 17.3*; PKA-R2B activ: -6.6; bovine MsrA act: 2.2; PKA-R1A activ: -3.8

What do the screens show for `COCCNC(=S)N/N=C(\C)c1ccc(O)cc1`?
MsrA inh: 1.6; VIM-2 inh: -6.3; IMP-1 inhibitor: -3.0; PKA-R2B activ: 0.1; bovine MsrA act: -2.0; PKA-R1A activ: -10.5

What do the screens show for `CC(=O)COc1cc2c(-c3cc4ccccc4o3)cc(=O)oc2cc1C`?
MsrA inh: 7.1*; VIM-2 inh: 2.5; IMP-1 inhibitor: -0.9; PKA-R2B activ: 6.5; bovine MsrA act: -0.9; PKA-R1A activ: -5.3

Results for CCCCCCC12C(=Cc3cc4c(cc31)OCCO4)c1cc(OC)c(OC)cc1C(CC(=O)O)N2C(=O)OC (stereo unspecified) ?
MsrA inh: 2.3

Results for CCCN1CCN(CCCNC(=O)c2cc3c(=O)oc4ccc(C)cc4c3s2)CC1 ?
MsrA inh: -0.5; VIM-2 inh: 11.5*; IMP-1 inhibitor: -3.4; PKA-R2B activ: 0.0; bovine MsrA act: -0.3; PKA-R1A activ: 1.9

Results for CN1CCN(C(=O)c2cnn3c(C(F)(F)F)cc(-c4cccs4)nc23)CC1 ?
MsrA inh: 2.2; VIM-2 inh: 8.6*; IMP-1 inhibitor: -4.0; PKA-R2B activ: 5.3; bovine MsrA act: -5.6; PKA-R1A activ: 3.6

Results for O=C1c2ccccc2C(=O)c2c1ccc(O)c2O ?
MsrA inh: 1.4; PKA-R2B activ: -0.2; bovine MsrA act: -1.9; PKA-R1A activ: -11.9

How did C=CCCC(=O)Nc1nc(C)c(-c2csc(Nc3cc(Cl)ccc3OC)n2)s1 do in these assays?
MsrA inh: 0.1; VIM-2 inh: 0.1; IMP-1 inhibitor: 6.2*; PKA-R2B activ: 5.8; bovine MsrA act: -1.9; PKA-R1A activ: -10.6

Results for CC(=O)Oc1cccc2c1C(=O)C1CC=CC(OC(C)=O)C1C2=O (stereo unspecified) ?
MsrA inh: 0.1; PKA-R2B activ: 11.8; bovine MsrA act: 1.0; PKA-R1A activ: 8.4

How did COc1ccc2nc(N3C(=O)CC(C(C)c4ccccc4)C3=O)sc2c1 (stereo unspecified) do in these assays?
MsrA inh: -1.4; VIM-2 inh: 3.7; IMP-1 inhibitor: 7.9*; PKA-R2B activ: 8.1; bovine MsrA act: -3.3; PKA-R1A activ: -12.3

How did CCOc1ccc2[nH]c(C)c(CN3CCN(CC)CC3)c(=O)c2c1 do in these assays?
MsrA inh: 1.3; VIM-2 inh: -1.8; IMP-1 inhibitor: 5.2*; PKA-R2B activ: -4.3; bovine MsrA act: -2.5; PKA-R1A activ: 0.0

Results for Cc1ccc(NC(=O)COC(=O)c2ccc(NC(=O)CC#N)cc2)cc1S(=O)(=O)N1CCOCC1 ?
MsrA inh: 0.9; PKA-R2B activ: 6.5; bovine MsrA act: -4.6; PKA-R1A activ: -3.3

What do the screens show for `Cc1c(CCC(=O)O)c(=O)oc2cc3occ(-c4ccc(Cl)cc4)c3cc12`?
MsrA inh: 0.9; VIM-2 inh: 0.8; IMP-1 inhibitor: -0.9; PKA-R2B activ: 0.4; bovine MsrA act: -4.0; PKA-R1A activ: -10.0

How did Cc1cccc2c1c1ccc3c(c1n2C)C(=O)C=CC3=O do in these assays?
MsrA inh: 0.6; VIM-2 inh: 2.0; IMP-1 inhibitor: 5.2*; PKA-R2B activ: -1.4; bovine MsrA act: -1.0; PKA-R1A activ: -10.5

Results for Cc1cc(Oc2ccccc2)nc(SCC(=O)Nc2ccc(Cl)cc2Cl)n1 ?
MsrA inh: 0.5; VIM-2 inh: -4.8; IMP-1 inhibitor: 46.3*; PKA-R2B activ: -0.3; bovine MsrA act: -6.7; PKA-R1A activ: 4.4

Results for CCOc1ccc2[nH]c(C)c(CN3CCN(C)CC3)c(=O)c2c1 ?
MsrA inh: 1.2; VIM-2 inh: -3.0; IMP-1 inhibitor: -0.9; PKA-R2B activ: -9.0; bovine MsrA act: 2.2; PKA-R1A activ: -4.2

What do the screens show for `COC(=O)c1ccccc1NC(=S)NC(=O)c1ccccc1`?
MsrA inh: -0.6; VIM-2 inh: -1.3; IMP-1 inhibitor: 4.7*; PKA-R2B activ: 0.3; bovine MsrA act: -1.2; PKA-R1A activ: -14.3

Results for COc1ccc(C(=O)N/C(=C\c2cccs2)c2nc3ccccc3[nH]2)cc1OC ?
MsrA inh: 6.0*; VIM-2 inh: -0.1; IMP-1 inhibitor: -1.3; PKA-R2B activ: -2.5; bovine MsrA act: -3.5; PKA-R1A activ: -2.4

What do the screens show for `CCCCCC(=O)Nc1nc(C)c(-c2csc(Nc3cc(Cl)ccc3C)n2)s1`?
MsrA inh: -0.2; VIM-2 inh: -5.6; IMP-1 inhibitor: 11.6*; PKA-R2B activ: -14.1; bovine MsrA act: -3.3; PKA-R1A activ: -4.1

How did O=[N+]([O-])c1ccc(Oc2cccnc2)c([N+](=O)[O-])c1 do in these assays?
MsrA inh: 4.5*; PKA-R2B activ: -2.8; bovine MsrA act: 0.1; PKA-R1A activ: -1.5

What do the screens show for `O=C(O)CC/C(=C\c1ccccc1[N+](=O)[O-])c1nc2ccccc2s1`?
MsrA inh: -0.6; VIM-2 inh: 8.8*; IMP-1 inhibitor: -1.9; PKA-R2B activ: -1.2; bovine MsrA act: -2.7; PKA-R1A activ: -1.9

How did O=C(NCCCn1ccnc1)c1cc(-c2ccncc2)nc2ccccc12 do in these assays?
MsrA inh: 1.6; VIM-2 inh: 11.3*; IMP-1 inhibitor: -1.4; PKA-R2B activ: 3.5; bovine MsrA act: -4.4; PKA-R1A activ: -15.6
